Assay results as given in article PMC9064050 (RSC Advances, 2019).

Assays:
[1] = system: human lung cancer (A549); experiment: In vitro anticancer MTT assay; type: cell-based; details: 50% cell death following 72 h exposure
Method in brief: (§1)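 MTT viability: cells seeded at 1 × 10^5 per well and incubated 24 h at 37 °C, 5% CO2. Treated with test compound at 10–100 μg mL−1 (from DMSO). Medium removed, wells PBS-washed, RPMI-1640 plus MTT (5 mg mL−1 solution) added for 4 h at 37 °C. Formazan dissolved in DMSO, read at 570 nm. Triplicate wells; IC50 from % viability; cisplatin as reference.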

[2] = system: liver cancer (HepG2); experiment: In vitro anticancer MTT assay; type: cell-based, human; details: 50% cell death following 72 h exposure
Method in brief: as §1

[3] = system: breast (MCF-7); experiment: In vitro anticancer MTT assay; type: cell-based, human; details: 50% cell death following 72 h exposure
Method in brief: as §1

[4] = system: normal human dermal fibroblast (NHDF); experiment: MTT assay on normal cells; type: cell-based; details: normal cell line; 50% cell death following 72 h exposure
Method in brief: as §1

[5] = system: Aspergillus niger; experiment: Kirby–Bauer agar disc diffusion; type: cell-based
Method in brief: (§2)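 Kirby–Bauer disc diffusion on Mueller–Hinton agar (pH 7.2, autoclaved 121 °C for 15 min, ~4 mm deep, held 2–8 °C for 24 h). Plates spread with 24 h cultures. 6 mm discs loaded with 20 μL of 100 μM test compound. Bacteria incubated at 37 °C for 48 h; fungi at 22 °C for 7 days. Clear-zone diameter measured by ruler; % inhibition by eqn (20) against 6 mm control.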

[6] = system: Candida albicans; experiment: Kirby–Bauer agar disc diffusion; type: cell-based
Method in brief: as §2

[7] = system: Mucor indicus; experiment: Kirby–Bauer agar disc diffusion; type: cell-based
Method in brief: as §2

[8] = system: Escherichia coli; experiment: Kirby–Bauer agar disc diffusion; type: cell-based
Method in brief: as §2

[9] = system: Salmonella enteric serovar typhi; experiment: Kirby–Bauer agar disc diffusion; type: cell-based
Method in brief: as §2

[10] = system: Chromobacterium violaceum; experiment: Kirby–Bauer agar disc diffusion; type: cell-based
Method in brief: as §2

[11] = system: Pseudomonas aeruginosa; experiment: Kirby–Bauer agar disc diffusion; type: cell-based
Method in brief: as §2

[12] = system: Shigella flexneri; experiment: Kirby–Bauer agar disc diffusion; type: cell-based
Method in brief: as §2

[13] = system: Staphylococcus aureus; experiment: Kirby–Bauer agar disc diffusion; type: cell-based
Method in brief: as §2

[14] = system: Bacillus cereus; experiment: Kirby–Bauer agar disc diffusion; type: cell-based
Method in brief: as §2

[15] = system: EB–DNA; details: at the concentration of 50 μM EB; cited from earlier work

SMILES: N.N.[Cl][Pt][Cl] [Cisplatin, cisplatin]
- IC50 A549 [1]: 09.62 µg/mL
- IC50 HepG2 [2]: 06.94 µg/mL
- IC50 MCF-7 [3]: 06.11 µg/mL
- IC50 NHDF [4]: 08.08 µg/mL

SMILES: CC(=O)N1CCN(c2ccc(OCC3COC(Cn4ccnc4)(c4ccc(Cl)cc4Cl)O3)cc2)CC1 (stereo not shown) [Ketokonazole, ketokonazole]
- zone of inhibition at 100 µM ([5]; Aspergillus niger, read-out: diameter of clear zone inhibition): 16 mm
- inhibition% ([5]; H = Aspergillus niger, eqn (20)): 63%
- zone of inhibition at 100 µM ([6]; Candida albicans, read-out: diameter of clear zone inhibition): 18 mm
- inhibition% ([6]; I = Candida albicans, eqn (20)): 67%
- inhibition% ([7]; J = Mucor indicus, eqn (20)): 67%
- zone of inhibition at 100 µM ([7]; Mucor indicus, read-out: diameter of clear zone inhibition): 18 mm

SMILES: [H]/N=C(/N)N[C@H]1[C@H](O)[C@@H](O)[C@H](O[C@@H]2O[C@@H](C)[C@](O)(C=O)[C@H]2O[C@@H]2O[C@@H](CO)[C@H](O)[C@@H](O)[C@@H]2NC)[C@@H](N/C(N)=N\[H])[C@@H]1O [Streptomycin, streptomycin]
- inhibition% ([8]; A = (−) Escherichia coli, from zone diameter, eqn (20)): 75%
- zone of inhibition at 100 µM ([8]; Escherichia coli, read-out: diameter of clear zone inhibition): 24 mm
- inhibition% ([9]; B = (−)Salmonella enteric serovar typhi, eqn (20)): 77%
- zone of inhibition at 100 µM ([9]; Salmonella, TYPHI, read-out: diameter of clear zone inhibition): 26 mm
- inhibition% ([10]; C = (−)Chromobacterium violaceum, eqn (20)): 75%
- zone of inhibition at 100 µM ([10]; Chromobacterium violaceum, read-out: diameter of clear zone inhibition): 24 mm
- inhibition% ([11]; D = (−)Pseudomonas aeruginosa, eqn (20)): 71%
- zone of inhibition at 100 µM ([11]; Pseudomonas aeruginosa, read-out: diameter of clear zone inhibition): 21 mm
- inhibition% ([12]; E = (−)Shigella flexneri, eqn (20)): 76%
- zone of inhibition at 100 µM ([12]; Shigella flexneri, read-out: diameter of clear zone inhibition): 25 mm
- inhibition% ([13]; F = (+)Staphylococcus aureus, eqn (20)): 71%
- zone of inhibition at 100 µM ([13]; Staphylococcus aureus, read-out: diameter of clear zone inhibition): 21 mm
- zone of inhibition at 100 µM ([14]; Bacillus cereus, read-out: diameter of clear zone inhibition): 21 mm
- inhibition% ([14]; G = (+)Bacillus cereus, eqn (20)): 71%

SMILES: CC[n+]1c(-c2ccccc2)c2cc(N)ccc2c2ccc(N)cc21 [EB, ethidium bromide]
- KEB (binding constant of EB to DNA) [15]: 10^7 M^−1
